# Source: PubChem (Johns Hopkins Ion Channel Center)
# Kir21 inh: blocks the mouse Kir2.1 inward-rectifier potassium channel; P35561; HEK293-Kir2.1, FluxOR thallium flux fluorescence; hits give low values; B-score at 10 µM; 0.85% of 310,000 active;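 active = fluorescence ratio B-score at or below minus 3 SD of library scores, with starting-brightness B-score within 2 SD, cut at about -4.2 in these data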;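 note: channel flux triggered by added potassium and thallium sulfate stimulus; B-score of peak minus minimum fluorescence over baseline after thallium stimulus; more negative B-score means stronger Kir2.1 block with less thallium influx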
# KCNQ1 inh: human KCNQ1 channel inhibition; CHO-K1 KCNQ1, FluxOR thallium flux fluorescence; hits give high values; 1.3% of 310,000 active; B-score at 10 µM;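 active = compounds whose thallium flux B-score, printed positive for inhibition, exceeds three library SD while starting fluorescence stays within three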;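 note: channel opened by potassium depolarization with thallium stimulus after 20 min compound exposure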
# Target sequence (P51787 whole entry, looked up): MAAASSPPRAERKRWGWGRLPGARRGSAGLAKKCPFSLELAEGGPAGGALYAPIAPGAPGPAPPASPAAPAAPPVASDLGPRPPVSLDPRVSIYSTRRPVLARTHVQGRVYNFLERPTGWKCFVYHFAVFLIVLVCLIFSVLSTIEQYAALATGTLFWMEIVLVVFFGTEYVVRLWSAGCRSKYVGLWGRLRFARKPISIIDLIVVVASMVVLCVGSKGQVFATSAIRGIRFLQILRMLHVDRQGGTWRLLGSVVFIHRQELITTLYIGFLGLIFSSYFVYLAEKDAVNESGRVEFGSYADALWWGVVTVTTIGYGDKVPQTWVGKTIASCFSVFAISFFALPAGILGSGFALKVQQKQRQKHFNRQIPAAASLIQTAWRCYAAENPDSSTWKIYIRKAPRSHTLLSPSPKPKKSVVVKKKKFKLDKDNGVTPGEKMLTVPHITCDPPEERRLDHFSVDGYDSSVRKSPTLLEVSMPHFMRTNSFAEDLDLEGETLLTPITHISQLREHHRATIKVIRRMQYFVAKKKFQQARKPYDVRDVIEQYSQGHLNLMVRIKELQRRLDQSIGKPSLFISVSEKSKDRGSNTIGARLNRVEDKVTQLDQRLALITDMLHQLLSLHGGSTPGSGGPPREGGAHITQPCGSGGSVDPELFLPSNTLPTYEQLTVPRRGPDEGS
# hERG rescue: hERG (human) protection from proarrhythmic block | Q12809 | AID 1511 | 0.51% of 310,000 active | activation (rescue from dofetilide block), less the hit threshold, % at 10 µM | CHO-hERG, FluxOR thallium flux, dofetilide IC70 present;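 active = activation above the mean of controls blocked by dofetilide plus 5 SD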;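 note: thallium influx through hERG after potassium depolarization seen as dye fluorescence rise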
# KCNK9 block: human KCNK9 channel inhibition | B-score at 10 µM | 1.2% of 310,000 active | HEK293 KCNK9, FluxOR thallium flux fluorescence; hits give low values | Q9NPC2;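 active = ratio B-score over 3 SD below the library mean, with starting fluorescence within 5 SD of its mean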;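 note: negative B-score means less thallium flux so channel inhibition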
# KCNQ1 act: potentiators or activators of human KCNQ1 potassium channel; CHO-K1 KCNQ1, thallium flux FluxOR fluorescence; hits give high values; B-score at 10 µM; 0.35% of 310,000 active; P51787;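 active = fluorescence ratio B-score, a plate-corrected score, at least three library SD, with initial intensity B-score within 5 SD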
#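 System: Stable KCNQ1 CHO-K1 line | Incubation: 90 min dye loading and 20 min compound exposure, both at room temperature | Measure: Ratio B score | Medium: Assay buffer for compound exposure, DMSO matched across wells | Compound dosing: Single-concentration screen | Probe or stimulus: K+/Tl+ depolarizing stimulus | Measured by: Kinetic FluxOR fluorescence, 10 s baseline plus 110 s post-stimulus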
# KCNK3 block: human KCNK3 channel inhibition, primary screen; O14649; CHO-KCNK3 thallium flux, FluxOR fluorescence; hits give low values; B-score at 10 µM; 0.84% of 340,000 active;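 active = B-score under library mean minus 4 SD, starting fluorescence ratio at most library mean plus 5 SD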;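 note: more negative B-score means stronger inhibition of thallium flux through KCNK3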
# * = called active by the depositor; i = inactive; / = not tested or not shown. Rows were chosen to be rich in hits. Some 3.8% of all compounds tested hit in one or more screens of this group.
SMILES,Kir21 inh,KCNQ1 inh,hERG rescue,KCNK9 block,KCNQ1 act,KCNK3 block
COc1ccc(CCNC(=O)c2cc3c(C)nccc3[nH]c2=O)cc1OC,0.49,i,-33,i,i,i
Cc1ccc(NC(=O)CN(C)C(=O)c2nn(C)c(=O)c3ccccc23)cc1,-1.1,i,-8,i,i,i
O=C(N/N=C/c1cn(-c2ccccc2)nc1-c1cc2ccccc2o1)c1cccnc1,-1.4,6*,-13,i,i,i
COc1cc(CNC2CCCCCCC2)cc(Br)c1OCC#N,-4.8*,i,-5,i,i,i
COc1cccc(/C=C/C(=O)OCC(=O)Nc2ccc(Cl)cn2)c1,0.6,i,5.8*,i,i,i
COc1ccc(S(=O)(=O)n2nc(OC(=O)c3ccccc3Br)cc2N)cc1,0.96,i,-9,i,i,-9.1*
O=c1ccc(-c2ccccc2)nn1Cc1ccccc1,0.3,i,-2,i,i,i
Cc1ccc(C2(C)NC(=O)N(CC(=O)NNC(=O)c3ccccc3F)C2=O)cc1 (centres undefined),/,/,/,/,/,i
CCc1nc(C)cn1S(=O)(=O)c1cc(Br)c(C)cc1OC,-12*,i,-13,i,i,i
Clc1ccc(SCc2cc(Cl)nc(-c3ccccc3)n2)cc1,-0.7,i,-7,-6.7*,i,i
O=C(O)c1cccc(N/N=C(\N=Nc2ccccc2)c2ccccc2)c1,-0.19,6*,-10,i,i,i
CCOc1ccc(CCNC(=O)COC(=O)CCC(=O)c2cccs2)cc1OCC,-5.3*,i,-6,i,i,i
CC(C)c1ccc(S(=O)(=O)N2CCN(C(=O)[C@@H]3CCCN3C(=O)c3cccs3)CC2)cc1,/,/,/,/,/,i
CC1CCCN(C(=O)C2CCN(c3nc(-c4ccccc4)nc4c3CCC4)CC2)C1 (centres undefined),1.1,i,-11,i,i,i
CCSc1ccccc1C(=O)NCCCn1ccnc1,1.1,i,4.8*,i,i,i
COc1ccc(Br)cc1C(=O)NC(=S)Nc1c(C)n(C)n(-c2ccccc2)c1=O,0.84,i,4.8*,i,i,i
CCOc1ccc(CCNC(=O)COC(=O)c2cc(OC)c(OC)c(OC)c2)cc1OCC,-1.9,i,-7,i,i,/
CCCc1nnc(NC(=O)C23CC4CC(CC(C4)C2)C3)s1,0.45,i,-3,i,i,i
O=[N+]([O-])c1ccc(N2CCOCC2)cn1,1.9,i,-5,i,i,i
COc1ccc(Oc2c(C(F)(F)F)oc3cc(OCC(=O)O)ccc3c2=O)cc1,-0.06,i,-7,i,i,i
COc1ccc(N2CCCC2)c(NC(=O)COc2ccccc2Cl)c1,-0.2,i,-8,i,i,i
CCOc1ccc(N(CC(=O)NC2CCCCC2)C(=O)CCC(=O)Nc2cc(C)ccn2)cc1,0.79,i,-7,i,i,i
O=C(c1ccccc1O)N1N=C(c2ccccc2)CC1(O)C(F)(F)F (centres undefined),-0.68,6*,-13,i,i,i
Cc1ccc(N2CC(C(=O)Nc3ncc([N+](=O)[O-])s3)CC2=O)cc1 (centres undefined),-1.2,6*,-7,i,i,i
CC(C)CN(C(=O)CN(C)C(=O)Cc1ccccc1Cl)c1c(N)n(CC(C)C)c(=O)[nH]c1=O,0.47,i,-9,i,i,i
SMILES,Kir21 inh,KCNQ1 inh,hERG rescue,KCNK9 block,KCNQ1 act,KCNK3 block
O=C(CSc1nnc(SCc2cccc3ccccc23)s1)c1ccc2c(c1)OCO2,-0.52,i,-8,i,8*,i
COc1ccc(-c2cc3nc(C)cc(N4CC(C)CC(C)C4)n3n2)cc1 (centres undefined),-0.44,6*,-12,i,i,i
COc1cc2c(cc1OC)C(c1ccc(Br)cc1)CC(=O)N2 (centres undefined),0.74,i,-9,i,i,i
Cc1ccsc1/C=N/NC(=O)C(=O)NCC(C)C,1.1,i,-7,i,i,i
O=C1CCC(c2ccccc2)=NN1,0.92,i,-12,i,i,i
Cc1ccc(S(=O)(=O)n2cnc3ccccc32)cc1[N+](=O)[O-],0.86,i,-4,i,i,i
O=C(NCc1ccc(F)cc1)C1CC(=O)N(C2CCCC2)C1 (centres undefined),/,/,/,/,/,i
CC(C)(C)C(=O)NC(=S)NNC(=O)c1sc2ccccc2c1Cl,2.1,i,34*,i,49*,i
C=CC[n+]1c(C)csc1Nc1ccc(C)cc1,0.15,i,-8,i,i,i
Cc1ccc(Cl)cc1N1CCN(Cc2nnnn2Cc2ccco2)CC1,-1.5,i,-4,i,i,i
O=C(NCCOc1ccccc1)c1ccccc1SCC(=O)N1CCCC1,/,/,/,/,/,i
COc1cc(/C=C2/C(=O)N(c3cccc(Br)c3)N=C2C)cc(OC)c1O,1.3,8*,-8,i,i,i
CC(C)CC(C(=O)NC1CCCCC1)N(Cc1ccccc1)C(=O)c1snc(C(N)=O)c1N (centres undefined),-2.2,6*,-14,i,i,i
Cc1cc(N/N=C/c2cccc(F)c2)nc(NCc2ccccc2)n1,0.14,8*,-31,i,i,i
CN(CC(=O)Nc1ccccc1Br)C(=O)c1ccccc1OCc1ccc(Cl)cc1,/,/,/,/,/,i
Cc1ccc(S(=O)(=O)N2CCOCC2)cc1NC(=O)Nc1ccc([N+](=O)[O-])cc1,/,/,/,/,/,i
Cc1ccc2nc(/C(C#N)=C\c3ccc(N4CCCCC4)c([N+](=O)[O-])c3)[nH]c2c1,0.24,8*,-18,i,i,i
Nn1c(Cc2cccc3ccccc23)nnc1SCCOc1ccc(F)cc1,-0.4,i,-7,-7.9*,i,i
O=C1/C(=C/c2cccc(O)c2)SC(=S)N1CC1CCCO1 (centres undefined),0.09,i,-5,i,i,i
Cc1ccc(S(=O)(=O)N(C)CCCC(=O)N2CCN(C=O)CC2)cc1,1.1,i,-13,i,i,i
CCN1C(=O)/C(=C/c2cn(-c3ccccc3)nc2-c2cccnc2)SC1=S,/,/,/,/,/,-10*
Cc1ccc(-c2nc(N)s[n+]2-c2ccccc2)cc1,-3.6,i,10*,i,i,i
COc1cc(C(=O)N/N=C/c2ccc(OC(=O)c3ccccc3Cl)c(OC)c2)ccc1O,0.1,6*,-18,i,i,i
Cc1ccc(-c2nn(-c3ccccc3)cc2CSC(=N)N)cc1,-5.8*,i,-14,i,i,i
